Legend:
Assay type in all cases: cell-based
Piezo1 [1] = molecular target: T1, Piezo1 (Mus musculus, UniProt E2JF22); assay: Outside-out patch recording of pressure-evoked Piezo1 currents
Piezo1 [2] = molecular target: T1, Piezo1; conditions: 3.0 μM; Piezo1 in HEK293 cells; n=3 S.D.; SD
TREK-1 = assay: Outside-out patch recording of mechanosensitive TREK-1 currents; conditions: extracellular peptide; outside-out patches of cells transfected with TREK-1
Method in brief: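 HEK293 cells transfected with TREK-1 plasmid (250 ng, FuGENE) were recorded 24-48 h later in outside-out patches at room temperature. Extracellular (mM): 145 NaCl, 5 KCl, 3 MgCl2, 10 HEPES, 0.1 CaCl2, pH 7.3. Internal: 133 KCl, 10 HEPES, 5 EGTA, 3 MgCl2. Pressure pulses came from a high-speed pressure clamp. D and L peptide forms were perfused. Sampling was 10 kHz, filtered at 2 kHz.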

T1 sequence (E2JF22 whole entry): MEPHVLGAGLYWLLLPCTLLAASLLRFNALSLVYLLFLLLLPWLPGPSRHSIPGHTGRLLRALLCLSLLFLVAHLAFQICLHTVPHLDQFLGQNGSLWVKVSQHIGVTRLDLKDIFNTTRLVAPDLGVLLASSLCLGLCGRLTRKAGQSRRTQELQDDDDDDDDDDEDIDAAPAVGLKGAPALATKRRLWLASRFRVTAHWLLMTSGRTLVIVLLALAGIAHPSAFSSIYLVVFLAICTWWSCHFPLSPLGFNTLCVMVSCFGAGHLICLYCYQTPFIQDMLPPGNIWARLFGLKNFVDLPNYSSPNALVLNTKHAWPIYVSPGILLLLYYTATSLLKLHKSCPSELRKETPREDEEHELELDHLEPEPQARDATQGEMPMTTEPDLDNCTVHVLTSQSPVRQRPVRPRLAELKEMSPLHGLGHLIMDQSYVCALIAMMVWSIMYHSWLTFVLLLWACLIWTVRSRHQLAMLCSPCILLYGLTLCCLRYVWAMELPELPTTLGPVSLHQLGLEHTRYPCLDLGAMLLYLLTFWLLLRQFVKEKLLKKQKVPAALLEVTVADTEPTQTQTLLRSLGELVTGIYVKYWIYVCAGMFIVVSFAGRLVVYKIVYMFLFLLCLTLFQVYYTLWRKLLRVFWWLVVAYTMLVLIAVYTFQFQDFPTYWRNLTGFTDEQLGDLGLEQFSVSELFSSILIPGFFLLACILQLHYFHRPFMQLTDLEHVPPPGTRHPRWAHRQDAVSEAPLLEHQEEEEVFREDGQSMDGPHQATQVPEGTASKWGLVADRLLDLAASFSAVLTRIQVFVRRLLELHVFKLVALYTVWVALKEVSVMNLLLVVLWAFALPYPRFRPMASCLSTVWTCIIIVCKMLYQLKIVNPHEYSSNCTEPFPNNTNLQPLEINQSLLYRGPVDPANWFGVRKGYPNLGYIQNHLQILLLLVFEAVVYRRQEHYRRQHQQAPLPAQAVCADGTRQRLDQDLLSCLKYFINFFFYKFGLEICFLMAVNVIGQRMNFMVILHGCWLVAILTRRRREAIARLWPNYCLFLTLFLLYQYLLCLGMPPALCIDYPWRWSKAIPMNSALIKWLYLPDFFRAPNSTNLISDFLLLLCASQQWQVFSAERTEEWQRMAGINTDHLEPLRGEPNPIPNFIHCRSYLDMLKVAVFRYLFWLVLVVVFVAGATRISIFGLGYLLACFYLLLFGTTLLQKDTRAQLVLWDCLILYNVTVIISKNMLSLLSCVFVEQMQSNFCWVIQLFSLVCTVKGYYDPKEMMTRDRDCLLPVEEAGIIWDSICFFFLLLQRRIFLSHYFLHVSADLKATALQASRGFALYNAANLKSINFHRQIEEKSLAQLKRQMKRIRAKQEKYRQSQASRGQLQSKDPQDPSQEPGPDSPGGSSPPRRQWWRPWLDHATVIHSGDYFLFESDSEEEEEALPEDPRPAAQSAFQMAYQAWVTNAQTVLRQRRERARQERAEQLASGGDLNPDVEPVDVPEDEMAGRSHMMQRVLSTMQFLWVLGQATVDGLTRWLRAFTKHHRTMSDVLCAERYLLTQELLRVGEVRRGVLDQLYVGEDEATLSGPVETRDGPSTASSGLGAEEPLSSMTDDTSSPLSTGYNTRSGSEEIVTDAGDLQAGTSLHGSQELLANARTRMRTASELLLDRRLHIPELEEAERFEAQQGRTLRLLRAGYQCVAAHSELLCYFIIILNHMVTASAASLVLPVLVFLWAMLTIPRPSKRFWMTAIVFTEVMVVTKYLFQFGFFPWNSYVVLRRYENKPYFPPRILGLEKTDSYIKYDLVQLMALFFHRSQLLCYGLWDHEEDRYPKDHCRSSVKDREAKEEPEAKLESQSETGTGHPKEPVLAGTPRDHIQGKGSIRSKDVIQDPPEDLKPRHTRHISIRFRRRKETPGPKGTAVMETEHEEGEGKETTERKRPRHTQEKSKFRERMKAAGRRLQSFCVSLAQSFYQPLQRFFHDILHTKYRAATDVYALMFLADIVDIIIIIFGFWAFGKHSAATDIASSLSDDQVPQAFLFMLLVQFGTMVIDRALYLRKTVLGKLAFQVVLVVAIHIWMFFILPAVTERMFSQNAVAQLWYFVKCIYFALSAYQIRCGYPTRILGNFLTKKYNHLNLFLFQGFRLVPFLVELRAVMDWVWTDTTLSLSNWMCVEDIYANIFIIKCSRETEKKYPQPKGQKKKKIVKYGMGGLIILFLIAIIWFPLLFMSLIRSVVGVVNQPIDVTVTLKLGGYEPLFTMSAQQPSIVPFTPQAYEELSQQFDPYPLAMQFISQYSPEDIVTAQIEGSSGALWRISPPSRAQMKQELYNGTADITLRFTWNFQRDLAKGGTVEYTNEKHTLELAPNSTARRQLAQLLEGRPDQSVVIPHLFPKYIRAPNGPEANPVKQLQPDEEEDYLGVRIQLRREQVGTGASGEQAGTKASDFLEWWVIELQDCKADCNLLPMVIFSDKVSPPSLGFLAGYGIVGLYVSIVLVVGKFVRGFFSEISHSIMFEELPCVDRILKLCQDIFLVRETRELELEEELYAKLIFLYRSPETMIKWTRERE

Row | Compound | mode of inhibition of Piezo1 (Piezo1 [1]; 1 mM applied for 90 seconds to resting outside-out patches, Figure S2 B) | inhibition of peak currents (Piezo1 [1]; outside-out patches, 2.5 μM, n=5, Figure 1C, normalized data) | inhibition of whole cell mechanosensitive currents (Piezo1 [2]) | inhibition of TREK-1 mechanosensitive currents (TREK-1)
1 | [H]/N=C(/N)N[C@H]1[C@H](O)[C@@H](O)[C@H](O[C@@H]2O[C@@H](C)[C@](O)(C=O)[C@H]2O[C@@H]2O[C@@H](CO)[C@H](O)[C@@H](O)[C@@H]2NC)[C@@H](N/C(N)=N\[H])[C@@H]1O [streptomycin] | open channel blocker |  |  | 
2 | D-GsMTx4 |  | 29 ± 9% | 70±6% | no inhibition
